Reference: ChEMBL document CHEMBL4316659, “Selective Antiproliferative Withanolides from Species in the Genera Eriolarynx and Deprea” (J Nat Prod, 2019)

Key:
[1] = system: SW1573; test: Antiproliferative activity against human SW1573 cells incubated for 48 hrs in absence of P-gp and CYP3A4/5 inhibitor verapamil by SRB assay; format: functional; settings: SW1573, 48 h
How it was run: (§1)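 Wild-type SW1573 (2500 cells/well) and P-gp-overexpressing SW1573/Pgp (5000 cells/well) in RPMI 1640 with 5% FBS. Seeded 24 h, then exposed 48 h to serial dilutions (0.01−100 μM) with or without 10 μM verapamil (final) in the medium. Paclitaxel and vinblastine were reference drugs. SRB read at 530/620 nm. GI50 by NCI formulas, mean of at least two independent experiments ± SD.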

[2] = system: SW1573; test: Antiproliferative activity against human SW1573 cells over-expressing P-gp incubated for 48 hrs in absence of P-gp and CYP3A4/5 inhibitor verapamil by SRB assay; format: functional; settings: SW1573, 48 h; how it was run: as §1
[3] = system: SW1573; test: (§2) Resistance factor, ratio of GI50 for Antiproliferative activity against human SW1573 cells over-expressing P-gp incubated for 48 hrs in absence of P-gp and CYP3A4/5 inhibitor verapamil by SRB assay to GI50 for antiproliferative activity against human SW1573 cells incubated for 48 hrs in absence of P-gp and CYP3A4/5 inhibitor verapamil by SRB assay; format: functional
How it was run: (§3)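 Resistance factor is GI50 in SW1573/Pgp divided by GI50 in wild-type SW1573. Both come from 48 h SRB assays, run with 10 μM verapamil (final) or without it.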

[4] = system: SW1573; test: Antiproliferative activity against human SW1573 cells incubated for 48 hrs in presence of P-gp and CYP3A4/5 inhibitor verapamil by SRB assay; format: functional; settings: SW1573, 48 h; how it was run: as §1
[5] = system: SW1573; test: Antiproliferative activity against human SW1573 cells over-expressing P-gp incubated for 48 hrs in presence of P-gp and CYP3A4/5 inhibitor verapamil by SRB assay; format: functional; settings: SW1573, 48 h; how it was run: as §1
[6] = system: SW1573; test: as §2, with “presence” for “absence”; format: functional; how it was run: as §3
[7] = system: A549; test: Antiproliferative activity against human A549 cells incubated for 48 hrs by SRB assay; format: functional; settings: A549, 48 h
How it was run: (§4)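 Cells kept in RPMI 1640 with 5% FBS and 2 mM L-glutamine at 37 °C under 5% CO2. Seeded at 2500 (A549, HBL-100, HeLa, SW1573) or 5000 (T-47D, WiDr, BJ-hTERT) cells/well and left 24 h. Compounds added as serial dilutions (0.01−100 μM) for 48 h. SRB staining read at 530 and 620 nm. GI50 calculated by NCI formulas. Mean of at least two independent experiments ± SD.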

[8] = system: HBL-100; test: Antiproliferative activity against human HBL100 cells incubated for 48 hrs by SRB assay; format: functional; settings: HBL-100, 48 h; how it was run: as §4
[9] = system: HeLa; test: Antiproliferative activity against human HeLa cells incubated for 48 hrs by SRB assay; format: functional; how it was run: as §4
[10] = system: SW1573; test: Antiproliferative activity against human SW1573 cells incubated for 48 hrs by SRB assay; format: functional; settings: SW1573, 48 h; how it was run: as §4
[11] = system: T47D; test: Antiproliferative activity against human T47D cells incubated for 48 hrs by SRB assay; format: functional; how it was run: as §4
[12] = system: WiDr; test: Antiproliferative activity against human WiDr cells incubated for 48 hrs by SRB assay; format: functional; how it was run: as §4
[13] = Ratio of GI50 for antiproliferative activity against human hTERT-BJ cells incubated for 48 hrs by SRB assay to GI50 for antiproliferative activity against human HeLa cells incubated for 48 hrs by SRB assay; format: toxicity, cell-based; settings: hTERT-BJ cells versus HeLa cells, read-out: RatioGI50
How it was run: (§5)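 Selectivity is GI50 in the nontumor BJ-hTERT fibroblasts divided by GI50 in each tumor line. All values come from the same 48 h SRB assay, with 0.01−100 μM serial dilutions.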

[14] = Ratio of GI50 for antiproliferative activity against human hTERT-BJ cells incubated for 48 hrs by SRB assay to GI50 for antiproliferative activity against human SW1573 cells incubated for 48 hrs by SRB assay; format: toxicity, cell-based; settings: hTERT-BJ cells versus SW1573 cells, read-out: RatioGI50; how it was run: as §5
[15] = Ratio of GI50 for antiproliferative activity against human hTERT-BJ cells incubated for 48 hrs by SRB assay to GI50 for antiproliferative activity against human T47D cells incubated for 48 hrs by SRB assay; format: toxicity, cell-based; settings: hTERT-BJ cells versus T47D cells, read-out: RatioGI50; how it was run: as §5
[16] = Ratio of GI50 for antiproliferative activity against human hTERT-BJ cells incubated for 48 hrs by SRB assay to GI50 for antiproliferative activity against human WiDr cells incubated for 48 hrs by SRB assay; format: toxicity, cell-based; settings: hTERT-BJ cells versus WiDr cells, read-out: RatioGI50; how it was run: as §5
[17] = Antiproliferative activity against human hTERT-BJ cells incubated for 48 hrs by SRB assay; format: cell-based; how it was run: as §4
[18] = Ratio of GI50 for antiproliferative activity against human hTERT-BJ cells incubated for 48 hrs by SRB assay to GI50 for antiproliferative activity against human A549 cells incubated for 48 hrs by SRB assay; how it was run: as §5
[19] = Ratio of GI50 for antiproliferative activity against human hTERT-BJ cells incubated for 48 hrs by SRB assay to GI50 for antiproliferative activity against human HBL100 cells incubated for 48 hrs by SRB assay; how it was run: as §5

Structure (SMILES): CC(=O)O[C@H]1C(=O)[C@@]2(C)[C@H]([C@H](OC(=O)c3ccccc3)[C@]3(O)C[C@H](OC(=O)[C@H](O)[C@@H](NC(=O)c4ccccc4)c4ccccc4)C(C)=C1C3(C)C)[C@]1(OC(C)=O)CO[C@@H]1C[C@@H]2O [PACLITAXEL]
- GI50 [1]: 0.0015 µM
- GI50 [2]: 0.196 µM
- RatioGI50 [3]: 128
- GI50 [4]: 0.0016 µM
- GI50 [5]: 0.0042 µM
- RatioGI50 [6]: 2.6

Structure (SMILES): CC1=C(CO)C(=O)O[C@@H]([C@]2(C)OC(O)[C@@]34CC[C@H]5[C@@H](CC=C6CC=CC(=O)[C@@]65C)[C@](O)(CC[C@H]23)O4)C1 (some centres not stated)
- GI50 [7]: > 10 µM
- GI50 [8]: > 10 µM
- GI50 [9]: > 10 µM
- GI50 [10]: > 10 µM
- GI50 [11]: > 10 µM
- GI50 [12]: > 10 µM
- selectivity ratio at 48 h [13]: 2 to 10
- selectivity ratio at 48 h [14]: 2 to 10
- selectivity ratio at 48 h [15]: 2 to 10
- selectivity ratio at 48 h [16]: 2 to 10

Structure (SMILES): CC1=C(C)C(=O)O[C@@H]([C@]2(C)OC(O)[C@@]34CC[C@H]5[C@@H](CC=C6CC=CC(=O)[C@@]65C)[C@](O)(CC[C@H]23)O4)C1 (some centres not stated)
- GI50 [7]: > 10 µM
- GI50 [8]: > 10 µM
- GI50 [9]: > 100 µM
- GI50 [10]: > 10 µM
- GI50 [11]: > 10 µM
- GI50 [12]: > 10 µM
- selectivity ratio at 48 h [13]: 2 to 10
- selectivity ratio at 48 h [14]: 2 to 10
- selectivity ratio at 48 h [15]: 2 to 10
- selectivity ratio at 48 h [16]: 2 to 10

Structure (SMILES): C[C@]12C(=O)C=CCC1=C[C@H]1O[C@]3([C@@H]4C[C@]5(C)C(=O)O[C@H]4C[C@@]5(C)O)CC[C@@]4(O3)[C@H]1[C@@H]2CC[C@]4(C)O
- GI50 [7]: > 10 µM
- GI50 [8]: > 10 µM
- GI50 [9]: > 10 µM
- GI50 [10]: > 10 µM
- GI50 [11]: > 10 µM
- GI50 [12]: > 10 µM
- GI50 at 48 h [17]: > 10 µM
- RatioGI50 [18]: 2 - 10
- RatioGI50 [19]: 2 - 10
- selectivity ratio at 48 h [13]: 2 to 10
- selectivity ratio at 48 h [14]: 2 to 10
- selectivity ratio at 48 h [15]: 2 to 10
- selectivity ratio at 48 h [16]: 2 to 10

Structure (SMILES): CC1=C(C)C(=O)O[C@@H]([C@](C)(O)[C@H]2CC[C@H]3[C@@H]4[C@@H](O)C=C5[C@@H](O)C=CC(=O)[C@]5(C)[C@H]4CC[C@]23CO)C1
- GI50 [7]: > 10 µM
- GI50 [8]: > 10 µM
- GI50 [9]: > 10 µM
- GI50 [10]: > 10 µM
- GI50 [11]: > 10 µM
- GI50 [12]: > 10 µM
- selectivity ratio at 48 h [13]: 2 to 10
- selectivity ratio at 48 h [14]: 2 to 10
- selectivity ratio at 48 h [15]: 2 to 10
- selectivity ratio at 48 h [16]: 2 to 10

Structure (SMILES): C[C@]12C(=O)C=CC=C1[C@H](O)[C@H]1O[C@]3([C@@H]4C[C@]5(C)C(=O)O[C@H]4C[C@@]5(C)O)CC[C@@]4(O3)[C@H]1[C@@H]2CC[C@]4(C)O
- GI50 [7]: > 10 µM
- GI50 [8]: > 10 µM
- GI50 [9]: 3.3 µM
- GI50 [10]: 4.4 µM
- GI50 [11]: 6.4 µM
- GI50 [12]: > 10 µM
- GI50 at 48 h [17]: 5.3 µM
- GI50 [1]: 4.1 µM
- GI50 [2]: 4.5 µM
- RatioGI50 [3]: 1.1
- GI50 [4]: 5.5 µM
- GI50 [5]: 2.7 µM
- RatioGI50 [6]: 0.5

Structure (SMILES): C[C@]12C(=O)CC=CC1=C[C@H]1O[C@]3([C@@H]4C[C@]5(C)C(=O)O[C@H]4C[C@@]5(C)O)CC[C@@]4(O3)[C@H]1[C@@H]2CC[C@]4(C)O
- GI50 [7]: > 10 µM
- GI50 [8]: > 10 µM
- GI50 [9]: > 10 µM
- GI50 [10]: > 10 µM
- GI50 [11]: > 10 µM
- GI50 [12]: > 10 µM
- selectivity ratio at 48 h [13]: 2 to 10
- selectivity ratio at 48 h [14]: 2 to 10
- selectivity ratio at 48 h [15]: 2 to 10
- selectivity ratio at 48 h [16]: 2 to 10
